This excerpt belongs to a sample that is enriched for hits.
CTSL1 counter – Fasciola hepatica cathepsin L1 inhibitors, primary screen, counter-screen for PFM18AAP inhibitor project, biochemical, QFRET, fluorogenic peptide substrate. actives 0.49% (n = 300,000). recombinant F. hepatica cathepsin L1, Z-Leu-Arg-MCA fluorescence. inhibition, % at 5.96 µM;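 active = inhibition above the mean of all tested compounds plus 3 SD, set per screening campaign, cut at about 17% in these data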;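 note: 0% = plate median of test compound wells and 100% = 1 µM Z-Phe-Ala-diazomethylketone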
UCH37 inh – inhibitors of human UCH37 deubiquitinase, primary screen, biochemical, Ub-AMC cleavage, fluorescence. inhibition, % (test concentration not listed). purified proteasome/UCH37. actives 0.33% (n = 330,000). Ubiquitin carboxyl-terminal hydrolase isozyme L5 (Homo sapiens), Q9Y5K5;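 active = mean inhibition over replicate wells above about 20%, limit read from the data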;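 note: 0% = compound-free wells with enzyme and 100% = wells lacking proteasome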
Target sequence (Q9Y5K5 whole entry, looked up): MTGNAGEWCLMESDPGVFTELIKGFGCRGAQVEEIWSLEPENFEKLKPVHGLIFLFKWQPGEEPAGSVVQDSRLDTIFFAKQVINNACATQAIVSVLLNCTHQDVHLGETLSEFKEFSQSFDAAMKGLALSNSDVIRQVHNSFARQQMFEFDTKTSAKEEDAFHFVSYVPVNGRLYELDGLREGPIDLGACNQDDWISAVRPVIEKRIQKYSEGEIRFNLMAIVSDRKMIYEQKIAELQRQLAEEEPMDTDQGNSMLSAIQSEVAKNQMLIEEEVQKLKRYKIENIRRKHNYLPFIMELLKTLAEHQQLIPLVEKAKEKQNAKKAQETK
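system = Proteasome-associated human UCH37 deubiquitinase | amount = 0.15 nM proteasome as dispensed | medium = pH 7.4 Tris-HCl (50 mM) with ovalbumin, ATP-MgCl2, DTT | incubation = 30 min preincubation with enzyme, 25 min cleavage at room temperature | detection = AMC fluorescence 355/460 nm | read-out basis = percent inhibition | controls = no-proteasome and no-compound wells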
XBP1 UPR activ – activators of adaptive XBP1 UPR arm, primary screen, cell-based, CHO-XBP1 luciferase reporter, luminescence, uHTS. IRE1-XBP1 UPR activation; percent of tunicamycin response, DMSO as zero. activation, % at 20 µM. actives 0.33% (n = 330,000). AID 463104, 2010;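 active = versus positive control, 20 µM dose yields 30% or more activation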;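 note: 100% = tunicamycin at 10 µg/mL and 0% = DMSO only wells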
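Test system: CHO-XBP1 luciferase reporter cells | Buffer or medium: Serum-containing F12 medium, 10% FBS | Schedule: 6 h compound exposure at 37 °C, 5% CO2 | Detection: Steady-Glo luciferase glow luminescence, 10 min after reagent addition | Read-out basis: Activation, % of tunicamycin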
CHOP inh – inhibitors of CHOP promoter induction, primary screen, cell-based, unfolded protein response, luciferase reporter. AID 2732, 2010. inhibition, % at 10 µM. CHO-K1 CHOP-promoter luciferase, tunicamycin-induced, 15-18 h. actives 3.8% (n = 220,000);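 active = compounds that reduced the stress-induced luciferase reporter signal by more than about 70% of percent inhibition, limit read from the data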;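 note: 0% = tunicamycin plus vehicle and 100% = wells without tunicamycin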
CHOP UPR activ – activators of apoptotic CHOP UPR arm, primary screen, cell-based, CHO-CHOP luciferase reporter, luminescence, uHTS; activation, % at 10 µM; actives 0.34% (n = 330,000); UPR activation; percent of tunicamycin response over DMSO baseline;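 active = at 10 µM dose, activation of 40% or more, normalized to positive control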;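 note: 100% = tunicamycin at 10 µg/mL and 0% = DMSO alone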
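System: CHO-CHOP luciferase reporter cell line; amount: 500 cells/well; buffer or medium: F12 medium containing 10% fetal bovine serum; incubation: 6 h compound exposure at 37 °C after overnight seeding; measured by: luciferase luminescence after 10 min with Steady-Glo reagent; evaluation: % reporter activation, DMSO baseline versus tunicamycin full activation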
CHOP inh conf – retest of CHOP induction inhibitors, confirmation, cell-based | actives 45% (n = 2,100) | CHO-CHOP promoter luciferase reporter, tunicamycin-induced, luminescence | inhibition, % at 10 µM | shares compounds with CHOP inh | AID 504437, 2011;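 active = mean of three repeat readings of reporter signal inhibition above a set limit, cut at about 70% in these data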;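 note: 0% = tunicamycin plus vehicle and 100% = wells lacking tunicamycin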
The depositor's hits bear a star; x = no result shown.

SMILES	CTSL1 counter	UCH37 inh	XBP1 UPR activ	CHOP inh	CHOP UPR activ	CHOP inh conf
Cc1ccc(Cc2cc(-c3ccc(C)cc3)n[nH]c2=O)cc1	-1	3	2	56	0	x
Clc1ccc2nc(N3CCNCC3)nc(-c3ccccc3)c2c1	-4	-343	23	x	2	x
COc1ccc(/C=C2\C(=O)NC(=S)N2C(=O)c2ccc(F)cc2)cc1	5	-3	x	97*	x	26
Cc1[nH]n(-c2ccccc2)c(=O)c1C(c1cccc([N+](=O)[O-])c1)c1c(C)[nH]n(-c2ccccc2)c1=O	-4	4	-4	25	0	x
CCC(CC)C(=O)Nc1cccc(C(C)=NNC(=O)c2c(Br)cnn2C)c1	x	5	x	x	x	x
O=C(CCC(=O)Nc1ccccc1)NN=C/C=C/c1ccccc1	x	5	x	x	x	x
O=C(NN=Cc1ccc(OCC(=O)N2CCOCC2)cc1)c1ccccc1Cl	x	6	x	x	x	x
O=S(=O)(/C(=C/c1ccc(C(F)(F)F)cc1)c1nc2ccccc2[nH]1)c1ccccc1	-2	3	x	109*	x	134*
OC1(c2cccc(C(F)(F)F)c2)CCN(c2ncnc3c2[nH]c2ccc(F)cc23)CC1	x	-9	x	x	x	102*
CCOc1ccccc1NC(=O)c1ccc(Cl)c(NC(=O)CC(c2ccccc2)c2ccccc2)c1	-1	3	-6	1	-2	x
O=C(/C=C/c1cccc([N+](=O)[O-])c1)n1cnc2ccccc21	x	4	-4	107*	-4	116*
Cc1ccc(C(=O)Oc2oc(-c3ccco3)nc2C=Nc2ccccc2)cc1	x	x	x	102*	x	-24
COc1ccccc1NS(=O)(=O)c1cccc(C(=O)NN=C(C)c2ccncc2)c1	x	4	x	x	x	x
Cc1cc(=O)n2c3c(sc2n1)C(=O)N(Cc1ccccc1)C3=O	-2	x	-5	105*	1	-20
CCOCCCn1c(SCC(=O)NCc2ccc3c(c2)OCO3)nc2ccccc2c1=O	0	3	-1	-9	-1	x
O=C(Nc1ccccc1Cl)c1c(F)c(F)c(F)c(F)c1F	0	5	1	x	0	x
CCOC(=O)C1=C(c2ccccc2)OC(N)=C(C#N)C1C1CCCCC1 (stereo unspecified)	3	6	0	109*	-2	52
CCCC(=O)Nc1cc(Cl)ccc1C	5	3	-1	9	0	x
O=[N+]([O-])c1ccc(N/N=C/c2c[nH]c3ccccc23)c(S(=O)(=O)Nc2ccc(Cl)cc2)c1	3	x	-1	106*	-1	61
CC(=NNC(=O)c1ccc(O)cc1)c1ccc2c(c1)OCCO2	x	3	x	x	x	x
FC(F)(F)c1cccc(NC(=S)Nc2ccc(Cl)cc2Cl)c1	2	1	-4	105*	1	101*
Cn1c(=O)c2c(nc(N3CCCCC3)n2CCSc2nc3ccccc3s2)n(C)c1=O	-6	0	4	-12	1	x
FC(F)(F)c1cccc(NC(=S)NCC2COc3ccccc3O2)c1 (stereo unspecified)	0	5	0	103*	-1	2
CCOC(=O)C(=O)NN=Cc1cccc(Br)c1	x	0	x	x	x	x
Cc1ccc(NC(=O)c2cc(NC(=O)c3ccco3)ccc2N2CCOCC2)cc1	0	-39	-1	42	-1	x
SMILES	CTSL1 counter	UCH37 inh	XBP1 UPR activ	CHOP inh	CHOP UPR activ	CHOP inh conf
N#C/C(=C\c1ccc(F)cc1)c1nc(-c2ccco2)cs1	-2	4	3	105*	4	-101
Cc1ccccc1OCC(=O)NNC(=O)c1ccc(-c2ccccc2)cc1	-15	2	-5	105*	-1	19
C/C=C/Cn1c(SCCCc2ccccc2)nc2c1c(=O)[nH]c(=O)n2C	5	2	2	103*	2	103*
CC(C)(C)c1ccc(C=NOCC(=O)NCc2ccc(F)cc2)cc1	x	3	x	x	x	x
O=C(Cc1cccc2ccccc12)NC(NC(=S)Nc1ccccc1Cl)C(Cl)(Cl)Cl (stereo unspecified)	0	4	0	104*	0	-14
CCOC(=O)C1=C(c2ccccc2)O/C(=C(/C#N)C(F)(F)F)S1	8	x	-2	97*	54*	113*
COc1ccc(C2(O)CC3CCC(C2)N3c2nc(C)cc(C)c2C#N)cc1 (stereo unspecified)	-3	-23	0	101*	-2	36
CCn1cc(C=NNC(=O)Cc2ccc([N+](=O)[O-])cc2)c(C)n1	x	6	x	x	x	x
Cn1ncc(S(=O)(=O)Cc2ccccc2)c(Cl)c1=O	3	x	-4	102*	-7	-3
Cc1cccc(COCC(CC(C)C)N2CCN(C(=O)c3ccc(C(F)(F)F)cc3)CCC2=O)c1 (stereo unspecified)	3	1	-1	43	1	x
Cc1ccc2c(c1)c(=O)c1c3n2CCN(C(=O)CCl)C3CC1 (stereo unspecified)	77*	4	1	x	2	19
C/C(=N\Nc1nc2ccccc2[nH]1)c1ccc([N+](=O)[O-])cc1	-1	x	5	102*	2	26
Cc1ccc(-c2cc(C(=O)N3CC4(C)CC3CC(C)(C)C4)no2)cc1 (stereo unspecified)	-1	5	-3	x	0	x
Cc1ccc2occ(C=NNC(=O)c3ccc(Cl)cc3)c(=O)c2c1	x	0	x	x	x	x
Cc1ccccc1NC(C)C(=O)NN=Cc1c[nH]c2ccccc12 (stereo unspecified)	x	2	x	x	x	x
CCOc1cccc(CN2CCN(c3cccc(C(F)(F)F)c3)CC2)c1O	-4	1	0	100*	0	79*
Cc1occc1-c1nnc(SCC(=O)Nc2nc(C(C)(C)C)cs2)o1	7	0	-1	103*	6	60
CC(=NNC(=O)c1ccc(OC2CCCC2)cc1)c1ccc(C)s1	x	6	x	x	x	x
O=C(NCC1CCCO1)c1ccc2c(=O)n(Cc3cccc(Br)c3)c(=S)[nH]c2c1 (stereo unspecified)	5	2	5	107*	-1	-14
COc1ccc(C)cc1Nc1nc(N)c2cc(OC)c(OC)cc2n1	4	-17	7	x	0	x
CC(=O)Cn1ncc(Br)c(Br)c1=O	x	2	x	105*	x	4
